Data set [1] in a line: Drug metabolism in human liver microsomes after 20 mins. The note with it: read-out: Drug metabolism. Type of data set: ADME, Microsome. In short, it runs like this: (§1)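 Liver microsomes (human or mouse) incubated with compound for 20 min; %lability reported as % of compound metabolized.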
Background: Liver microsomes are vesicles of endoplasmic reticulum, rich in cytochrome P450 enzymes.

Data set [2] addresses Phosphatidylinositol 4,5-bisphosphate 3-kinase catalytic subunit gamma isoform (Homo sapiens, UniProt P48736). Put plainly: Inhibition of PI3Kgamma.
Data set [3] addresses Serine/threonine-protein kinase mTOR (Homo sapiens, UniProt P42345). As to the kind of experiment: Inhibition of mTOR.
The target of the next data set is Cytochrome P450 3A4 (Homo sapiens, UniProt P08684). Put plainly: Inhibition of human recombinant CYP3A4. It counts as ADME.
Sequence of Cytochrome P450 3A4 (P08684 whole entry): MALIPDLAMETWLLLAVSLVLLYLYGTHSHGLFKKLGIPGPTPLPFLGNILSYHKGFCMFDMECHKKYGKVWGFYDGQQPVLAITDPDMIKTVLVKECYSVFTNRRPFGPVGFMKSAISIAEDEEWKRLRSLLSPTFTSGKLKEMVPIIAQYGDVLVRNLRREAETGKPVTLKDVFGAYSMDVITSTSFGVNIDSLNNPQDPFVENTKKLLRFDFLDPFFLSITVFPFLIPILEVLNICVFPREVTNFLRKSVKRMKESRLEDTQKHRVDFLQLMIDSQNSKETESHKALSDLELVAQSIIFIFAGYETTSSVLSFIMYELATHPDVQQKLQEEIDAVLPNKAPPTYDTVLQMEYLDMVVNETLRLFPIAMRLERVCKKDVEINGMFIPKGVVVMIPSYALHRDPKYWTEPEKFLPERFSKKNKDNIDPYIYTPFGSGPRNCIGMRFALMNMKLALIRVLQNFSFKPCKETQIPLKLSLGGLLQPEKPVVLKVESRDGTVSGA
Data set [4] can be described thus: Apparent permeability across human Caco2/TC7 cells. The note with it: Caco-2. It counts as ADME, cell-based. In short, it runs like this:
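Caco-2 TC7 clone monolayers; transport measured in both apical-to-basolateral and basolateral-to-apical directions, giving Papp (nm/s) and an efflux ratio.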
(In general: Passage across Caco-2 layers is used to estimate intestinal permeability.)

Data set [5] is described as follows: Drug metabolism in mouse liver microsomes after 20 mins. Type of data set: ADME, Microsome. The note with it: read-out: Drug metabolism. Put shortly: as §1
Data set [6] can be described thus: Inhibition of Akt phosphorylation at S473 in PTEN deficient human PC3 cells. It counts as cell-based. The note with it: PC-3.
Data set [7] in a line: Equilibrium solubility of the compound in phosphate buffer at pH 7.4 after 16 hrs by HPLC analysis. Type of data set: physicochemical.
Data set [8] has as its target T1, Phosphatidylinositol 4,5-bisphosphate 3-kinase catalytic subunit delta isoform (Homo sapiens, UniProt O00329).
T1 sequence (O00329 whole entry): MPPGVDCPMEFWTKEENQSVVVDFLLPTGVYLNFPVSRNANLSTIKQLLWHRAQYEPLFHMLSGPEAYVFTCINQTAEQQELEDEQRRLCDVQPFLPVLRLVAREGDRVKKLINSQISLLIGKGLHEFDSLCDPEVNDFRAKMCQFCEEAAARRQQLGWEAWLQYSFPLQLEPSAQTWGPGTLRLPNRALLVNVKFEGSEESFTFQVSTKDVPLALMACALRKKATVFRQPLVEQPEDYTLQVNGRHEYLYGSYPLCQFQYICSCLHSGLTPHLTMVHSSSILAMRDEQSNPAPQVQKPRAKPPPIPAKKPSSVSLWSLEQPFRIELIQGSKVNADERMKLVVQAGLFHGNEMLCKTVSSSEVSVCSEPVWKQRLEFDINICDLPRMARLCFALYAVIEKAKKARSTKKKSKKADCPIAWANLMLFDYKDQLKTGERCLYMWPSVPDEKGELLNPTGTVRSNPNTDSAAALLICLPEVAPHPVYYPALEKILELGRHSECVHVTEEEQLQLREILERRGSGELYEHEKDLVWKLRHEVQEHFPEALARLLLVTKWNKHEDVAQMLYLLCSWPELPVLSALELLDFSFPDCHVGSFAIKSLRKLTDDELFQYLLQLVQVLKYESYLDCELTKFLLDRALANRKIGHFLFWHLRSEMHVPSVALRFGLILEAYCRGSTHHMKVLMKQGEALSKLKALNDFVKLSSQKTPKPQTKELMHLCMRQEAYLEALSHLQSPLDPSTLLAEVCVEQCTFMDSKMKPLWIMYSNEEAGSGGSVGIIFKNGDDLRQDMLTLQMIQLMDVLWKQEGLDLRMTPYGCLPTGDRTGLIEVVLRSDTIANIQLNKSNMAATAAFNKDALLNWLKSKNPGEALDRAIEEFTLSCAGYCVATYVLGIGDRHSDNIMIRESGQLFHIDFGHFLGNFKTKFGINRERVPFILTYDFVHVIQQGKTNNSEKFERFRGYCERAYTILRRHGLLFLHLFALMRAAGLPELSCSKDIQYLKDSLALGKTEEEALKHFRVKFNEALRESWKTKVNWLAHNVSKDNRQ
Put plainly: Inhibition of PI3Kdelta.

Data set [9] is described as follows: Efflux ratio of permeability […] in human Caco2/TC7 cells. Type of data set: ADME, cell-based. In short, it runs like this:
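Caco-2 TC7 clone cells grown as a monolayer; compound transport measured in both directions, apical to basolateral (A–B) and basolateral to apical (B–A); apparent permeability (Papp) read out, and efflux ratio derived from the two directional measurements.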

The target of data set [10] is Phosphatidylinositol 4,5-bisphosphate 3-kinase catalytic subunit alpha isoform (Homo sapiens, UniProt P42336). As to the kind of experiment: Inhibition of PI3Kalpha.
Sequence of Phosphatidylinositol 4,5-bisphosphate 3-kinase catalytic subunit alpha isoform (P42336 whole entry, canonical isoform): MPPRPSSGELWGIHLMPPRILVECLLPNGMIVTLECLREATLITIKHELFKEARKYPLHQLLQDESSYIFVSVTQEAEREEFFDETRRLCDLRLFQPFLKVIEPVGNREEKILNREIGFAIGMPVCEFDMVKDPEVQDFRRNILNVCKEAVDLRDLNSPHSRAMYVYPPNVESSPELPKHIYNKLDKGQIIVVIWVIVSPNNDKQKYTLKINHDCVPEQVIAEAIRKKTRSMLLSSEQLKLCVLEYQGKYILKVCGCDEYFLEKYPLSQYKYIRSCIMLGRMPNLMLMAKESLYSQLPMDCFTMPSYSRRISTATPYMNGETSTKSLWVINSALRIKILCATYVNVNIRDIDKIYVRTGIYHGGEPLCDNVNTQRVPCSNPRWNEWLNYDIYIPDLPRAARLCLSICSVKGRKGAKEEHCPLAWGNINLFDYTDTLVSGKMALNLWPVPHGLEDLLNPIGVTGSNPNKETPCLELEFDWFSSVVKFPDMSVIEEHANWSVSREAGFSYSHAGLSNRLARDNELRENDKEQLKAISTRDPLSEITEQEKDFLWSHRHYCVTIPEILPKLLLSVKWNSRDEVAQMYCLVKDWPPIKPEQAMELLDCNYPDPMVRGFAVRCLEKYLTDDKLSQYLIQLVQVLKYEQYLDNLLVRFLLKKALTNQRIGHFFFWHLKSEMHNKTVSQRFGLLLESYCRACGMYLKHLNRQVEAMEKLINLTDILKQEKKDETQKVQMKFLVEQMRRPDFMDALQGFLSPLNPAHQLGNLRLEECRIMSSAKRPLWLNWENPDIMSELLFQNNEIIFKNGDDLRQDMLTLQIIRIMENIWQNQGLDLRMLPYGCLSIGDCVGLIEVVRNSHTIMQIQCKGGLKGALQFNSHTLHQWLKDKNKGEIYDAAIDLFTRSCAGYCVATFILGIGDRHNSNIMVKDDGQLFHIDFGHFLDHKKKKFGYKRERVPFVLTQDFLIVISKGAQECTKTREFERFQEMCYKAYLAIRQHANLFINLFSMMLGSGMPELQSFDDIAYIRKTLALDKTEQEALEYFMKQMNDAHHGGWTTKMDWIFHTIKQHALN
Data set [11] has as its target Phosphatidylinositol 4,5-bisphosphate 3-kinase catalytic subunit beta isoform (Homo sapiens, UniProt P42338). Put plainly: Inhibition of PI3Kbeta.
Data set [12] deals with Mus musculus. As to the kind of experiment: Inhibition of Akt phosphorylation at S473 in PTEN deficient human PC3 cells xenografted SCID mouse tumor at 30 mg/kg, po administered as solution after 1 hr. It counts as functional. The note with it: PC-3, 1 h. In general terms: Xenograft models place foreign cells or tissue in a host animal.
In data set [13] the test system is Mus musculus. Put plainly: Inhibition of Akt phosphorylation at S473 in PTEN deficient human PC3 cells xenografted SCID mouse tumor at 244 mg/kg, po administered as suspension after 6 hrs. It counts as functional. The note with it: PC-3, 6 h.
Data set [14] deals with Mus musculus. Put plainly: Inhibition of Akt phosphorylation at T308 in PTEN deficient human PC3 cells xenografted SCID mouse tumor at 244 mg/kg, po administered as suspension after 1 hr. The note with it: PC-3, 1 h. It counts as functional.
Data set [15] concerns Mus musculus. Put plainly: Inhibition of Akt phosphorylation at T308 in PTEN deficient human PC3 cells xenografted SCID mouse tumor at 30 mg/kg, po administered as solution after 6 hrs. It counts as functional. The note with it: PC-3, 6 h.
For data set [16], the system named is Mus musculus. Put plainly: Hepatic clearance in SCID mouse at 3 mg/kg, iv. The note with it: in vivo. On the set-up: dose 3 mg/kg, route intravenous. It counts as ADME, organism-based, Liver.
Data set [17] is described as follows: Plasma concentration in SCID mouse xenografted with PTEN deficient human PC3 cells at 30 mg/kg, po administered as solution after 6 hrs. Type of data set: ADME, organism-based, PC-3. On the set-up: dose 30 mg/kg, route oral. Put shortly: (§2)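 SCID mice bearing PTEN-deficient PC3 prostate tumor xenografts given a single oral dose, either 30 mg/kg in solution or 244 mg/kg in suspension; drug levels in plasma and tumor measured at 1 and 6 h after dosing.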

For data set [18], the system named is Mus musculus. Put plainly: Inhibition of Akt phosphorylation at T308 in PTEN deficient human PC3 cells xenografted SCID mouse tumor at 30 mg/kg, po administered as solution after 1 hr. It counts as functional. The note with it: PC-3, 1 h.
The subject of data set [19] is Mus musculus. Put plainly: Inhibition of Akt phosphorylation at T308 in PTEN deficient human PC3 cells xenografted SCID mouse tumor at 244 mg/kg, po administered as suspension after 6 hrs. It counts as functional. The note with it: PC-3, 6 h.
For data set [20], the system named is Mus musculus. Put plainly: Inhibition of Akt phosphorylation at S473 in PTEN deficient human PC3 cells xenografted SCID mouse tumor at 30 mg/kg, po administered as solution after 6 hrs. Type of data set: functional. The note with it: PC-3, 6 h.
Data set [21] in a line: Oral bioavailability in SCID mouse at 10 mg/kg. The note with it: in vivo. Type of data set: ADME, organism-based.
Data set [22] in a line: Drug uptake in PTEN deficient human PC3 cells xenografted SCID mouse tumor at 244 mg/kg, po administered as suspension after 6 hrs. Type of data set: ADME, organism-based, Neoplasm, PC-3. On the set-up: dose 244 mg/kg, route oral. The note with it: tumor (PC3 xenograft), read-out: Drug uptake. Put shortly: as §2
Data set [23] concerns Mus musculus. As to the kind of experiment: Inhibition of Akt phosphorylation at S473 in PTEN deficient human PC3 cells xenografted SCID mouse tumor at 244 mg/kg, po administered as suspension after 1 hr. It counts as functional. The note with it: PC-3, 1 h.
The nature of data set [24]: Drug uptake in PTEN deficient human PC3 cells xenografted SCID mouse tumor at 30 mg/kg, po administered as solution after 6 hrs. Type of data set: ADME, organism-based, Neoplasm, PC-3. On the set-up: dose 30 mg/kg, route oral. The note with it: tumor (PC3 xenograft), read-out: Drug uptake. Put shortly: as §2
Data set [25] is described as follows: Plasma concentration in SCID mouse xenografted with PTEN deficient human PC3 cells at 244 mg/kg, po administered as suspension after 1 hr. It counts as ADME, organism-based, PC-3. On the set-up: dose 244 mg/kg, route oral. Put shortly:
as §2

Data set [26] can be described thus: Drug uptake in PTEN deficient human PC3 cells xenografted SCID mouse tumor at 30 mg/kg, po administered as solution after 1 hr. It counts as ADME, organism-based, Neoplasm, PC-3. On the set-up: dose 30 mg/kg, route oral. The note with it: tumor (PC3 xenograft), read-out: Drug uptake. Put shortly:
as §2

The nature of data set [27]: Terminal elimination half life in SCID mouse at 10 mg/kg, po. It counts as ADME, organism-based. On the set-up: dose 10 mg/kg, route oral. The note with it: in vivo, read-out: beta t1/2 (converted).
Data set [28] is described as follows: Plasma concentration in SCID mouse xenografted with PTEN deficient human PC3 cells at 244 mg/kg, po administered as suspension after 6 hrs. On the set-up: dose 244 mg/kg, route oral. Type of data set: ADME, organism-based, PC-3. Put shortly: as §2
The nature of data set [29]: Volume of distribution at steady state in SCID mouse at 3 mg/kg, iv. On the set-up: dose 3 mg/kg, route intravenous. Type of data set: ADME, organism-based. The note with it: in vivo, read-out: Vdss.
Data set [30] in a line: Drug uptake in PTEN deficient human PC3 cells xenografted SCID mouse tumor at 244 mg/kg, po administered as suspension after 1 hr. It counts as ADME, organism-based, Neoplasm, PC-3. On the set-up: dose 244 mg/kg, route oral. The note with it: tumor (PC3 xenograft), read-out: Drug uptake. In short, it runs like this: as §2
Data set [31] can be described thus: Plasma concentration in SCID mouse xenografted with PTEN deficient human PC3 cells at 30 mg/kg, po administered as solution after 1 hr. It counts as ADME, organism-based, PC-3. On the set-up: dose 30 mg/kg, route oral. Put shortly:
as §2

Experimental findings from ChEMBL document CHEMBL2150988, “Preparation and optimization of new 4-(morpholin-4-yl)-(6-oxo-1,6-dihydropyrimidin-2-yl)amide derivatives as PI3Kβ inhibitors” (Bioorg Med Chem Lett, 2012) are described below.

Values after ≈ are worked out from the molar mass of the structure shown.

Sequence of Phosphatidylinositol 4,5-bisphosphate 3-kinase catalytic subunit gamma isoform (P48736 whole entry, canonical isoform): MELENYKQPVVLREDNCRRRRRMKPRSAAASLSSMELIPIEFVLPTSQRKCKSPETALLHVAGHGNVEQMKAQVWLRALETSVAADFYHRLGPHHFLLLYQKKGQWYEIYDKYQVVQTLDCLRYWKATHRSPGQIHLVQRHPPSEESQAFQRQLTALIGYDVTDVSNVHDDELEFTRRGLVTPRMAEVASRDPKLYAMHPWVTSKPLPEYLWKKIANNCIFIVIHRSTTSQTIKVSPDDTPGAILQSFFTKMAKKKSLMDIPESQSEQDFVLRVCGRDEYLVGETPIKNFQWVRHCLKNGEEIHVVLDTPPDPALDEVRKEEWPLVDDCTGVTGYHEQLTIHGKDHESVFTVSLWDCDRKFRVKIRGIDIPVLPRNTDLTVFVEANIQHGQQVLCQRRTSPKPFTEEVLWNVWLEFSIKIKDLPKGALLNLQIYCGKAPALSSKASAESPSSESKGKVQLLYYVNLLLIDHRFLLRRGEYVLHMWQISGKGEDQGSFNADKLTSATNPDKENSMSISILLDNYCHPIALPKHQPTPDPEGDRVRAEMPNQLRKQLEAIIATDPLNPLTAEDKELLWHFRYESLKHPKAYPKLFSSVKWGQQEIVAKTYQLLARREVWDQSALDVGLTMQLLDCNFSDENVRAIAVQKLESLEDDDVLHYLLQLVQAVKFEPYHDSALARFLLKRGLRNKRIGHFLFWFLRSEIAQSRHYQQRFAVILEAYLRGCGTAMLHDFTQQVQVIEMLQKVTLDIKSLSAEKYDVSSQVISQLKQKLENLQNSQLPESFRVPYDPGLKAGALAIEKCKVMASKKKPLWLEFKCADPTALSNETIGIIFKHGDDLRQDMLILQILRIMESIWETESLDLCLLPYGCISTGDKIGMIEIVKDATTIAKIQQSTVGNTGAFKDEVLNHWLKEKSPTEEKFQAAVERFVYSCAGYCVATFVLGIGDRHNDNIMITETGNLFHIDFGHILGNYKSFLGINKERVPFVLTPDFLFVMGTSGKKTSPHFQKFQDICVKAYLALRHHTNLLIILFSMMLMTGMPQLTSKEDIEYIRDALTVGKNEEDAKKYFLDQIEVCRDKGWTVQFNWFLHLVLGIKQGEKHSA
Sequence of Phosphatidylinositol 4,5-bisphosphate 3-kinase catalytic subunit beta isoform (P42338 whole entry, canonical isoform): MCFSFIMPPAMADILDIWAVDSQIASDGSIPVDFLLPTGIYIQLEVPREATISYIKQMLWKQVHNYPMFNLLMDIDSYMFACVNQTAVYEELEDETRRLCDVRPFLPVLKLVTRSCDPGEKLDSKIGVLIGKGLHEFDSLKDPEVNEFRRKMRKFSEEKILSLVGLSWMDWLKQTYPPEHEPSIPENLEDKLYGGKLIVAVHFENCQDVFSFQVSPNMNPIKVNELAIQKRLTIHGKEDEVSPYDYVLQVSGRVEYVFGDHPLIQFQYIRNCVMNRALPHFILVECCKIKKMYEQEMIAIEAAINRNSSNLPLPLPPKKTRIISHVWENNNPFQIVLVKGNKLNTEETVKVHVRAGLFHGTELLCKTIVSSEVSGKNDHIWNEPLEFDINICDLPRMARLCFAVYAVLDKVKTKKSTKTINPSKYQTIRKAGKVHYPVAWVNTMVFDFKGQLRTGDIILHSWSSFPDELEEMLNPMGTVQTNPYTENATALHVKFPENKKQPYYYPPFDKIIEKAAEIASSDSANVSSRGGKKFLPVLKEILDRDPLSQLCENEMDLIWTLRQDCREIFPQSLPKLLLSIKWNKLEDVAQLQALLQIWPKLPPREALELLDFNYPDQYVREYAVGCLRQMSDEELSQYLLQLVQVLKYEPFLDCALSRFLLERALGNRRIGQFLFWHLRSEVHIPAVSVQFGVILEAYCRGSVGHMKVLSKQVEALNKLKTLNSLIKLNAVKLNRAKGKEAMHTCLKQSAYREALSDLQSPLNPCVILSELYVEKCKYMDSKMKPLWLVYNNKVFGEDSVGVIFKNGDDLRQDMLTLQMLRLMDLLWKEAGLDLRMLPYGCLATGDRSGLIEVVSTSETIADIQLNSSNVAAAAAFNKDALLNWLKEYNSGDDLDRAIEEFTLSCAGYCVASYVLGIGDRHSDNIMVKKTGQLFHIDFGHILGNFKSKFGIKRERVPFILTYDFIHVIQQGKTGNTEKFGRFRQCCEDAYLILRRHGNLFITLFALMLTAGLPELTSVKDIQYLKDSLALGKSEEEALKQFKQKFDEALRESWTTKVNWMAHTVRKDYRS

One may read the IC50 as the point on the concentration scale where inhibition reaches its midpoint. The term Papp denotes a coefficient for how fast a substance crosses the barrier. What is called thermodynamic solubility is the concentration in solution at equilibrium with solid. As to `O=C(Cc1nc(N2CCOCC2)cc(=O)[nH]1)Nc1ccccc1`, the metabolised at 20 min in [1] was 44%; in data set [5], 4%. Also, the IC50 was > 10000 nM in data set [2], > 10000 nM in data set [3], > 40000 nM at Cytochrome P450 3A4 and 68 nM in data set [6]. Also, the Papp in data set [4] came to 0.5 ×10⁻⁶ cm/s. Also, the thermodynamic solubility at 16 h in data set [7] was determined as 73 µM (≈ 22.9 µg/mL).
`O=C(Cc1nc(N2CCOCC2)cc(=O)[nH]1)Nc1cccc(Br)c1`: the IC50 is 189 nM in data set [8]; > 10000 nM in data set [2]; 1910 nM in [10]; > 40000 nM on Cytochrome P450 3A4; 5 nM in data set [11]; 10 nM in [6]. Also, the metabolised at 20 min in data set [1] turned out to be 75%; in data set [5] it was 38%. The Ratio in data set [9] came out at 26. Moreover, the Papp in data set [4] came out at 1.4 ×10⁻⁶ cm/s. Also, the solubility (thermodynamic) at 16 h in data set [7] came out at 6 µM (≈ 2.36 µg/mL).
Broadly, the inhibition in vivo is the change of the read-out against control, counted positive when it falls. A high value points to a response far below the control. Broadly, the bioavailability is the share of a dose that reaches the circulation, judged against a reference dose that is usually intravenous. Higher therefore signals much systemic uptake. On to `Cn1c(CC(=O)Nc2ccc(F)c(Cl)c2)nc(N2CCOCC2)cc1=O`, for which the inhibition in vivo at 30 mg/kg in the data set on Mus musculus [12] was 91%; with Mus musculus [15], 23%; in the data set with Mus musculus [18] it was 86%; in the data set on Mus musculus [20], 0%. For the same molecule, the inhibition in vivo at 244 mg/kg in the data set on Mus musculus [13] came out at 0%; in the data set with Mus musculus [14] it was 63%; in the data set with Mus musculus [19] it was 0%; with Mus musculus [23] it was 73%. The IC50 was 2210 nM in data set [8]; 8280 nM in data set [2]; > 10000 nM in data set [10]; > 40000 nM on Cytochrome P450 3A4; 42 nM in data set [11]; 79 nM in [6]. Further, the CLH in the data set with Mus musculus [16] amounted to 26.7 mL/min/kg. Besides, the metabolised at 20 min in data set [1] came out at 44%; in data set [5], 12%. Moreover, the concentration at 6 h in [17] turned out to be 0.4 µM; in data set [22], 1.7 µM; in data set [24] it was 1 µM; in [28] it was 1.6 µM. Further, the bioavailability in data set [21] was determined as 52%. Besides, the Ratio in data set [9] is 4. For the same molecule, the concentration at 1 h in data set [25] was determined as 4.5 µM; in data set [26], 11 µM; in data set [30], 6 µM; in data set [31] it was 10 µM. Also, in data set [4], the apparent permeability (Papp) came out at 6.6 ×10⁻⁶ cm/s. In [27], the half-life was 1.4 h. Also, the thermodynamic solubility at 16 h in [7] was 5 µM (≈ 1.9 µg/mL). Moreover, the Vd in data set [29] came to 1.3 L/kg.
